In ChEMBL document CHEMBL3992549, “Combretastatin A4-β-Galactosyl Conjugates for Ovarian Cancer Prodrug Monotherapy” (ACS Med Chem Lett, 2017):
Blank lines part the entries; values can stand above or below the compound they belong to. Calls of active or inactive are those of the source. No cut-off for these calls is given here.

Columns and labels:
Homo sapiens [1] = species on record: Homo sapiens; experiment: Induction of microtubule disruption in human OVCAR3 cells assessed as nuclear contraction at 10 nM after 24 hrs by Alexa Fluor 647/DAPI staining based fluorescence microscopic method; type: cell-based
How it was run: (§1)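 OVCAR3 cells treated for 24 h, then imaged by confocal fluorescence microscopy. Nuclei were stained directly with DAPI. α-Tubulin was detected with an Alexa Fluor 647-conjugated secondary antibody. Microtubule architecture, cytoskeleton and nuclear morphology (contraction, fragmentation) were scored.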

Homo sapiens [2] = species on record: Homo sapiens; experiment: Induction of microtubule disruption in human OVCAR3 cells assessed as cytoskeleton contraction at 10 nM after 24 hrs by Alexa Fluor 647/DAPI staining based fluorescence microscopic method; type: cell-based; how it was run: as §1
OVCAR-3 [3] = experiment: Cytotoxicity against human OVCAR3 cells assessed as reduction in cell viability after 72 hrs by WST8 assay; type: functional, cell-based; details: OVCAR-3, 72 h
Homo sapiens [4] = species on record: Homo sapiens; experiment: Induction of microtubule disruption in human OVCAR3 cells assessed as nuclear fragmentation at 10 nM after 24 hrs by Alexa Fluor 647/DAPI staining based fluorescence microscopic method; type: cell-based; how it was run: as §1
[5] = Cytotoxicity against human OVK18 cells assessed as reduction in cell viability after 72 hrs by WST8 assay; type: functional, cell-based; details: OVK18, 72 h
Homo sapiens [6] = species on record: Homo sapiens; experiment: Induction of microtubule disruption in human OVCAR3 cells assessed as change in microtubule architecture at 10 nM after 24 hrs by Alexa Fluor 647/DAPI staining based fluorescence microscopic method; type: cell-based; how it was run: as §1
Homo sapiens [7] = species on record: Homo sapiens; experiment: Induction of microtubule disruption in human OVCAR3 cells assessed as nuclear contraction at 20 to 200 nM after 24 hrs by Alexa Fluor 647/DAPI staining based fluorescence microscopic method; type: cell-based; how it was run: as §1
Homo sapiens [8] = species on record: Homo sapiens; experiment: Induction of microtubule disruption in human OVCAR3 cells assessed as nuclear fragmentation at 20 to 200 nM after 24 hrs by Alexa Fluor 647/DAPI staining based fluorescence microscopic method; type: cell-based; how it was run: as §1
Sus scrofa = species on record: Sus scrofa; experiment: Inhibition of pig brain tubulin polymerization at 5 uM measured every 1 min for 60 mins by HTS assay
Homo sapiens [9] = species on record: Homo sapiens; experiment: Induction of microtubule disruption in human OVCAR3 cells assessed as change in microtubule architecture at 20 to 200 nM after 24 hrs by Alexa Fluor 647/DAPI staining based fluorescence microscopic method; type: cell-based; how it was run: as §1
Beta-galactosidase = target: T1, Beta-galactosidase (Homo sapiens, UniProt P16278); experiment: Prodrug activation in PBS buffer assessed as beta-galactosidase (unknown origin) mediated CA4 formation at 0.2 mM after 1 hr by HPLC analysis; details: 200 µM
T1 sequence (P16278 whole entry): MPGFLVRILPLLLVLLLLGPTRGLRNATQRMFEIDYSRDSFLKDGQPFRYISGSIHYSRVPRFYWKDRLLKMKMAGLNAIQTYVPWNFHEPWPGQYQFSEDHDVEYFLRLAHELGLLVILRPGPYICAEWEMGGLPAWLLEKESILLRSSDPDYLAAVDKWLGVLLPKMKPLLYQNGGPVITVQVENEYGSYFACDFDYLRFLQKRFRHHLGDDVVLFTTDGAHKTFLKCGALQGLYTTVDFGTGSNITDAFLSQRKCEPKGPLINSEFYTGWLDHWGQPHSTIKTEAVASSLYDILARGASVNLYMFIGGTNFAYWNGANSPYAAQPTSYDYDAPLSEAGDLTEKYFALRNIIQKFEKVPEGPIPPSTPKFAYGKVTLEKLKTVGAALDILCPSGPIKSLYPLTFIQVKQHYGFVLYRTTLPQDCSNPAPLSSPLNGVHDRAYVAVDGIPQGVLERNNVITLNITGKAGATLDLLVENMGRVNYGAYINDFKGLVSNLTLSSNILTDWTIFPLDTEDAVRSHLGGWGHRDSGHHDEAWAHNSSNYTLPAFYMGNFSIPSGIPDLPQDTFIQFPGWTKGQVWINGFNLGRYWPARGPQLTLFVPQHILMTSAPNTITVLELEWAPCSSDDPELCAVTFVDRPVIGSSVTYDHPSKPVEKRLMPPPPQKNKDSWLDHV

OVK18 [10] = experiment: Cytotoxicity against human OVK18 cells assessed as reduction in cell viability at 200 nM after 48 hrs in presence of beta-galactosidase inhibitor beta-GA by WST8 assay; type: functional, cell-based
How it was run: (§2)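 β-Galactosidase inhibition condition was 1 mM β-GA present during compound treatment.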

Homo sapiens [11] = species on record: Homo sapiens; experiment: Induction of microtubule disruption in human OVCAR3 cells assessed as cytoskeleton contraction at 20 to 200 nM after 24 hrs by Alexa Fluor 647/DAPI staining based fluorescence microscopic method; type: cell-based; how it was run: as §1
OVCAR-3 [12] = experiment: Cytotoxicity against human OVCAR3 cells assessed as reduction in cell viability at 200 nM after 48 hrs in presence of beta-galactosidase inhibitor beta-GA by WST8 assay; type: functional, cell-based; how it was run: as §2
Homo sapiens [13] = species on record: Homo sapiens; experiment: Induction of microtubule disruption in human OVCAR3 cells assessed as change in microtubule architecture at 1 nM after 24 hrs by Alexa Fluor 647/DAPI staining based fluorescence microscopic method; type: cell-based; how it was run: as §1
OVK18 [14] = experiment: Cytotoxicity against human OVK18 cells assessed as reduction in cell viability at 10 nM after 48 hrs in presence of beta-galactosidase inhibitor beta-GA by WST8 assay; type: functional, cell-based; how it was run: as §2
OVCAR-3 [15] = experiment: Cytotoxicity against human OVCAR3 cells assessed as reduction in cell viability at 10 nM after 48 hrs in presence of beta-galactosidase inhibitor beta-GA by WST8 assay; type: functional, cell-based; how it was run: as §2
Homo sapiens [16] = species on record: Homo sapiens; experiment: Induction of microtubule disruption in human OVCAR3 cells assessed as cytoskeleton contraction at 1 nM after 24 hrs by Alexa Fluor 647/DAPI staining based fluorescence microscopic method; type: cell-based; how it was run: as §1

SMILES: COc1ccc(/C=C\c2cc(OC)c(OC)c(OC)c2)cc1O [COMBRETASTATIN A4]
Activity (Homo sapiens [1]): Active | Activity (Homo sapiens [2]): Active | EC50 (OVCAR-3 [3]): 3.45 nM | Activity (Homo sapiens [4]): Active | EC50 [5]: 1.99 nM | Activity (Homo sapiens [6]): Active

inhibition (Sus scrofa): inactive | Drug metabolism (Beta-galactosidase): Metabolite_Detected
SMILES: COc1ccc(/C=C\c2cc(OC)c(OC)c(OC)c2)cc1O[C@@H]1O[C@H](CO)[C@H](O)[C@H](O)[C@H]1O
Activity (Homo sapiens [7]): Active | Activity (Homo sapiens [8]): Active | Activity (Homo sapiens [9]): Active | EC50 (OVCAR-3 [3]): 69.1 nM | Activity (OVK18 [10]): inactive | Activity (Homo sapiens [11]): Active | Activity (OVCAR-3 [12]): inactive | EC50 [5]: 252 nM

inhibition (Sus scrofa): inactive | Drug metabolism (Beta-galactosidase): Metabolite_Detected
SMILES: COc1ccc(/C=C\c2cc(OC)c(OC)c(OC)c2)cc1OCc1ccc(O[C@@H]2O[C@H](CO)[C@H](O)[C@H](O)[C@H]2O)cc1
Activity (Homo sapiens [13]): inactive | Activity (Homo sapiens [1]): Active | Activity (Homo sapiens [2]): Active | Activity (OVK18 [14]): inactive | EC50 (OVCAR-3 [3]): 2.47 nM | Activity (OVCAR-3 [15]): inactive | Activity (Homo sapiens [16]): Active | Activity (Homo sapiens [4]): Active | EC50 [5]: 2.67 nM | Activity (Homo sapiens [6]): Active
